Experimental data from ChEMBL document CHEMBL3414423, “Jatrophane diterpenes as inhibitors of chikungunya virus replication: structure-activity relationship and discovery of a potent lead” (J Nat Prod, 2014).

Key:
Chikungunya virus = assay: Antiviral activity against Chikungunya virus 899 infected in African green monkey Vero cells assessed as inhibition of virus-induced cell death after 6 to 7 days by MTS assay; type: functional, cell-based; conditions: Chikungunya virus, 899, Vero
[1] = Cytotoxicity against African green monkey Vero cells assessed as inhibition of overall cell metabolism after 6 to 7 days by MTS assay; type: ADME, cell-based; conditions: chlorocebus sabaeus
Procedure, shortened: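 Uninfected Vero cells (25 000/well) with compound serial dilutions in MEM with 2% FCS, 37 °C, 6−7 days. Readout 5% MTS for 1.5 h, absorbance 498 nm. CC50 is the concentration calculated to inhibit overall cell metabolism by 50%, from dose−response curves. Median ± median absolute deviation, ≥3 independent assays.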

Sindbis virus = assay: Antiviral activity against Sindbis virus HRsp infected in African green monkey Vero cells assessed as inhibition of virus-induced cell death after 6 to 7 days by MTS assay; type: functional, organism-based
Semliki Forest virus = assay: Antiviral activity against Semliki forest virus Vietnam infected in African green monkey Vero cells assessed as inhibition of virus-induced cell death after 6 to 7 days by MTS assay; type: functional, organism-based
[2] = Cytotoxicity against human MT4 cells assessed as inhibition of overall cell metabolism after 5 days by MTT assay; type: ADME, cell-based
Procedure, shortened: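 Mock-infected MT-4 cells in triplicate wells with serial 5-fold compound dilutions run alongside the infected series. Viability read by MTT formazan 5 days later; CC50 from the concentration-response. Median ± median absolute deviation, ≥3 independent assays.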

[3] = tested on: Human immunodeficiency virus 1; assay: Antiviral activity against Human immunodeficiency virus 1 3b infected in human MT4 cells assessed as inhibition of virus replication after 5 days by MTT assay; type: functional, organism-based; conditions: MT4, 120 h
Procedure, shortened: (§1)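 MT-4 cells ([…] suspension) infected with HIV-1 IIIB or HIV-2 ROD at 100−300 CCID50, with serial 5-fold compound dilutions in triplicate. Viability read by MTT reduction 5 days after infection. SI = CC50 MT-4/IC50. Median ± median absolute deviation, ≥3 independent assays.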

[4] = tested on: Human immunodeficiency virus 2; assay: Antiviral activity against Human immunodeficiency virus type 2 ROD infected in human MT4 cells assessed as inhibition of virus replication after 5 days by MTT assay; type: functional, organism-based; conditions: Human immunodeficiency virus 2, ISOLATE ROD, MT4, 120 h; procedure, shortened: as §1
[5] = Selectivity index, ratio of CC50 for African green monkey Vero cells to EC50 for Chikungunya virus 899 infected in African green monkey Vero cells; type: toxicity, cell-based; conditions: read-out: Ratio CC50/EC50
[6] = Selectivity index, ratio of CC50 for African green monkey Vero cells to EC50 for Sindbis virus HRsp infected in African green monkey Vero cells; type: toxicity, cell-based; conditions: read-out: Ratio CC50/EC50
[7] = Selectivity index, ratio of CC50 for human MT4 cells to IC50 for Human immunodeficiency virus 1 3b infected in human MT4 cells; type: functional; procedure, shortened: as §1
[8] = Selectivity index, ratio of CC50 for human MT4 cells to IC50 for Human immunodeficiency virus type 2 ROD infected in human MT4 cells; type: functional; procedure, shortened: as §1
[9] = tested on: Human immunodeficiency virus 1; assay: Antiviral activity against recombinant Human immunodeficiency virus 1 NL4.3 containing Renilla gene infected in CD3/IL2-activated human MT2 cells assessed as inhibition of virus replication pretreated for 2 hrs followed by viral infection for additional 2 hrs measured after 48 hrs by Renilla-luciferase reporter gene assay; type: functional, organism-based; conditions: Human immunodeficiency virus 1, NL4.3, MT2
[10] = Cytotoxicity against human MT2 cells assessed as cell viability incubated for 2 weeks with every 48 to 72 hrs of compound washed out measured on day 2, 6, 10, 14 by CellTiter Glo luminescence assay; type: cell-based
[11] = Selectivity index, ratio of CC50 for African green monkey Vero cells to EC50 for Semliki forest virus Vietnam infected in African green monkey Vero cells; type: toxicity, cell-based; conditions: read-out: Ratio CC50/EC50

SMILES	EC50 (Chikungunya virus) [µM]	CC50 [1] [µM]	EC50 (Sindbis virus) [µM]	EC50 (Semliki Forest virus) [µM]	CC50 at 120 h [2] [µM]	IC50 [3] [µM]	IC50 [4] [µM]	selectivity ratio [5]	selectivity ratio [6]	Ratio CC50/IC50 [7]	Ratio CC50/IC50 [8]	IC50 [9] [µM]	CC50 at 336 h [10] [µM]	selectivity ratio [11]
C=C1[C@H](OC(C)=O)[C@H]2[C@@H](OC(C)=O)[C@](C)(O)C[C@]2(OC(C)=O)C(=O)[C@H](C)/C=C/C(C)(C)C(=O)[C@H](OC(C)=O)[C@H]1OC(C)=O	> 164													
C=C1[C@H](OC(C)=O)[C@H]2[C@@H](OC(C)=O)[C@](C)(O)C[C@]2(OC(C)=O)C(=O)[C@H](C)/C=C/C(C)(C)C(=O)[C@H](OC(=O)C(C)C)[C@H]1OC(C)=O	> 196	> 196	> 157	> 157	> 32	> 79	> 79							
C=C1[C@H](OC(C)=O)[C@H]2[C@@H](OC(C)=O)[C@](C)(O)C[C@]2(OC(C)=O)C(=O)[C@H](C)/C=C/C(C)(C)C(=O)[C@H](OC(=O)/C(C)=C/C)[C@H]1OC(C)=O	0.76	159	44	> 116	> 32	0.34	0.043	208	3.6	>96	>751			
C=C1[C@H](OC(C)=O)[C@H]2[C@@H](OC(C)=O)[C@](C)(O)C[C@]2(OC(C)=O)C(=O)[C@H](C)/C=C/C(C)(C)C(=O)[C@H](OC(=O)c2ccccc2)[C@H]1OC(C)=O	4.3	125	> 165	> 165	> 30	> 59	10.9	29			>2.8			
C=C1[C@H](OC(C)=O)[C@H]2[C@@H](OC(C)=O)[C@](C)(OC(C)=O)C[C@]2(OC(C)=O)C(=O)[C@H](C)/C=C/C(C)(C)C(=O)[C@H](OC(C)=O)[C@H]1OC(C)=O	60	> 154	> 154	> 115	> 33	37.1	5.9	> 2.6			>5.5	0.002	> 100	
C=C1[C@H](OC(C)=O)[C@H]2[C@@H](OC(C)=O)[C@](C)(OC(C)=O)C[C@]2(OC(C)=O)C(=O)[C@H](C)/C=C/C(C)(C)C(=O)[C@H](OC(=O)/C(C)=C/C)[C@H]1OC(C)=O	17.4	145	> 145	> 145	> 35	21.5	2	8.3		>1.6	>18			
C=C1[C@H](OC(C)=O)[C@H]2[C@@H](OC(C)=O)[C@](C)(OC(C)=O)C[C@]2(OC(C)=O)C(=O)[C@H](C)/C=C/C(C)(C)C(=O)[C@H](OC(=O)c2ccccc2)[C@H]1OC(C)=O	17.1	> 50	> 140	> 140	> 36	> 70	34.7	> 2.9			>1			
C=C1[C@H](OC(C)=O)[C@H]2[C@@H](OC(=O)c3ccccc3)[C@@H](C)C[C@]2(O)[C@H](O)[C@H](C)/C=C/C(C)(C)C(=O)[C@H](OC(C)=O)[C@H]1OC(C)=O	19.5	151	30.1	62	> 31	> 38	5.2	7.8	5		>6			2.4
C=C1[C@H](OC(C)=O)[C@H]2[C@@H](OC(=O)c3ccccc3)[C@@H](C)C[C@]2(O)[C@H](O)[C@H](C)/C=C/C(C)(C)C(=O)[C@H](OC(=O)C(C)C)[C@H]1OC(C)=O	21	60	28.8	20.5	> 16	> 39	> 39	2.8	2.1					2.9
C=C1[C@H](OC(C)=O)[C@H]2[C@@H](OC(=O)c3ccccc3)[C@@H](C)C[C@]2(O)[C@H](O)[C@H](C)/C=C/C(C)(C)C(=O)[C@H](OC(=O)C(C)CC)[C@H]1OC(C)=O (stereo partly specified)	111	> 190	51	76	> 33	> 76	> 76	> 1.7	> 3.7					> 2.5
C=C1[C@H](OC(C)=O)[C@H]2[C@@H](OC(=O)c3ccccc3)[C@@H](C)C[C@]2(O)[C@H](OC(C)=O)[C@H](C)/C=C/C(C)(C)C(=O)[C@H](O)[C@H]1OC(C)=O	80	150	> 163	> 163	> 31	> 81	32.5	1.9			<0.9			
CCN(CC)CCCC(C)Nc1ccnc2cc(Cl)ccc12 (stereo unspecified) [CHLOROQUINE]	10													
O=c1[nH]cnc2c1ncn2[C@H]1CC[C@@H](CO)O1 [DIDANOSINE]					> 50	10.8	9.6			>4.6	>5.2			
Nc1ccn([C@@H]2CS[C@H](CO)O2)c(=O)n1 [LAMIVUDINE]					> 87					>22	>5.6			
Cc1ccnc2c1NC(=O)c1cccnc1N2C1CC1 [NEVIRAPINE]					> 15		> 15							
Cc1cn([C@H]2C[C@H](N=[N+]=[N-])[C@@H](CO)O2)c(=O)[nH]c1=O [ZIDOVUDINE]					> 25		0.006							
